Activity calls are given as the source filed them.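 Rule for the calls: active = current rise at least 3 SD above the untreated control mean in each of two repeat wells; inactive = the rest.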
Target: Potassium voltage-gated channel subfamily KQT member 1 (Homo sapiens) (UniProt P51787)
Test: KCNQ1 activators by electrophysiology – IonWorks patch clamp, KCNQ1-CHO cells, orthogonal assay for KCNQ1 potentiator project, confirmation (AID 493184)
Settings: automated patch clamp current, at 10 µM
In short: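 Assay system – CHO cells carrying KCNQ1 · Medium – pH 7.4 external bath · Probe or stimulus – depolarizing pulse to +40 mV from -90 mV · Compound dosing – one dose, 10 µM final · Measured by – automated perforated-patch electrophysiology · Measure – % potentiation of steady-state current relative to pre-compound · Repeats – two replicates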

Chain of Potassium voltage-gated channel subfamily KQT member 1 (Homo sapiens) (P51787 whole entry, looked up): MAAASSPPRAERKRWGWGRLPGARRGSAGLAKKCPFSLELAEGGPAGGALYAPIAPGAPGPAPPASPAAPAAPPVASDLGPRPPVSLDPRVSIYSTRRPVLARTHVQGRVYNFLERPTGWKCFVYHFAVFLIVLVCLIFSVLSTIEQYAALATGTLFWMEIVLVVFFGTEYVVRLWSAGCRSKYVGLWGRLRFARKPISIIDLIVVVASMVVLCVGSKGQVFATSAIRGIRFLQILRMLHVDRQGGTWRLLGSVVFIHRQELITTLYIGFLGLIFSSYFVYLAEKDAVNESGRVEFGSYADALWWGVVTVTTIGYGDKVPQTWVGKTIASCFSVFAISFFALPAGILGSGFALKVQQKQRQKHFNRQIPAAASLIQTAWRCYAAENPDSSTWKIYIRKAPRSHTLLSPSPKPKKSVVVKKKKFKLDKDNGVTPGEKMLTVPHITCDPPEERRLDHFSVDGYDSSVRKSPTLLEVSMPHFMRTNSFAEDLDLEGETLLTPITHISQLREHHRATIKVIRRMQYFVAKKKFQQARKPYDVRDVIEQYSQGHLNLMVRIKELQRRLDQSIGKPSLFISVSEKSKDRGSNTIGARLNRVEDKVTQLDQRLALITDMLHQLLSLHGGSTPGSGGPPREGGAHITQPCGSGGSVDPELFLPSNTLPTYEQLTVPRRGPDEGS

outcome, inactive:
CCCc1cc2c(-c3ccccc3)cc(=O)oc2cc1OCc1ccc(C(=O)O)o1, O=C(c1cc([N+](=O)[O-])cc([N+](=O)[O-])c1)N1CCCc2ccccc21, O=c1c2ccccc2nc(-c2cccc(Cl)c2)n1O, CC(C)(C)NC(=O)C(=O)NNC(=O)c1cccc(F)c1, CC1=NN(C(=O)c2csc(C(C)C)c2)C(O)(C(F)(F)F)C1 (configuration not stated), CCS(=O)(=O)Nc1ccc(C(=O)CC2(O)C(=O)Nc3ccccc32)cc1 (configuration not stated), Cc1onc(-c2ccccc2)c1C(=O)N1CCN(S(=O)(=O)c2ccc(OC(F)(F)F)cc2)CC1, CCNC(=S)/N=C(\N)Nc1nc(C)c2cc(C)ccc2n1, O=C(O)c1ccc2c(c1)C(=O)N(Cc1ccccc1)C2=O, Cc1cc(C(c2cc(C)c(N)c(C)c2)c2ccco2)cc(C)c1N, O=C(/C=C/c1ccccc1)C1C(=O)c2ccccc2C1=O, Cc1cccc(-n2c(=S)[nH]c3sc4c(c3c2=O)CCc2ccccc2-4)c1, CCC1Oc2ccc(C)cc2N(CC(=O)N(Cc2ccc(C)o2)C2CC(C)(C)NC(C)(C)C2)C1=O (configuration not stated), COc1ccccc1C(=O)Nc1ccnn1C1CCN(CCCC2CCCC2)CC1, O=C(NNC(=S)NC(=O)c1ccco1)c1ccc(F)cc1, CC(C)(C)NC(=O)C(=O)NNC(=O)c1ccc(C(C)(C)C)cc1, O=C(NC(=S)N1CCN(c2nc(-c3ccccc3)cs2)CC1)c1cncc(Br)c1

From PubChem BioAssay
